Reference: ChEMBL document CHEMBL1821590, “Novel dihydropyrimidines and its pyrazole derivatives: synthesis and pharmacological screening” (Eur J Med Chem, 2011)
Converted amounts (≈) assume the structure as drawn.

Key:
Assay type in all cases: functional
Staphylococcus aureus [1] = test: Antimicrobial activity against Staphylococcus aureus at 50 ug/ml by agar plate diffusion technique; conditions: read-out: IZ
Outline: (§1)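 Agar plate diffusion against E. coli, P. aeruginosa, S. aureus and B. subtilis, with compounds at 25, 50 and 100 µg/mL. Streptomycin as standard.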

Bacillus subtilis [2] = test: Antimicrobial activity against Bacillus subtilis at 50 ug/ml by agar plate diffusion technique; conditions: read-out: IZ; outline: as §1
Metaphire posthuma [3] = test: Anthelmintic activity against Pheretima posthuma assessed as time taken for parasite death at 0.1% w/v
Outline: (§2)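 Earthworms (Pheretima posthuma, spelled Perituma posthuma in text) exposed to test compounds at 0.1, 0.2 and 0.5% w/v. Albendazole served as standard, with an untreated control. Paralysis was recorded as the time until worms became motionless, then time to death was recorded, in minutes. Each value is the mean of three determinations with S.D.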

[4] = Antioxidant activity assessed as hydrogen peroxide scavenging activity after 10 mins
Outline: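 H2O2 (20 mM) in PBS pH 7.4. 1 mL of sample or ascorbic acid in methanol (12.5–100 µg/mL) added to 2 mL H2O2 solution. A230 read after 10 min. % inhibition = [1 − (Vt/Vc)] × 100. Triplicate, averaged. IC50 derived from % inhibition across concentrations.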

Aspergillus niger [5] = test: Antimicrobial activity against Aspergillus niger at 25 ug/ml by paper disc method; conditions: read-out: IZ
Outline: (§3)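 Paper disc method against A. niger and C. albicans, with compounds at 25, 50 and 100 µg/mL. Amphotericin-B as standard.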

Escherichia coli [6] = test: Antimicrobial activity against Escherichia coli at 100 ug/ml by agar plate diffusion technique; conditions: read-out: IZ; outline: as §1
Bacillus subtilis [7] = test: Antimicrobial activity against Bacillus subtilis at 25 ug/ml by agar plate diffusion technique; conditions: read-out: IZ; outline: as §1
Bacillus subtilis [8] = test: Antimicrobial activity against Bacillus subtilis at 100 ug/ml by agar plate diffusion technique; conditions: read-out: IZ; outline: as §1
[9] = Antiinflammatory activity assessed as inhibition of albumin denaturation at 100 ug/ml by UV-visible spectrophotometry
Outline: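 Compounds dissolved in minimal DMF, diluted in PBS pH 7.4 (final DMF <2.5%). 1 mL test solution (100 µg/mL) plus 1 mL 1% albumin in PBS, 15 min at 27 ± 1 °C, then heated 10 min at 60 ± 1 °C. After cooling, turbidity read at 660 nm. % inhibition = [(Vt/Vc) − 1] × 100 against a no-drug control. Triplicate, averaged. Diclofenac standard.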

Metaphire posthuma [10] = test: Anthelmintic activity against Pheretima posthuma assessed as time taken for parasite death at 0.2% w/v; outline: as §2
Escherichia coli [11] = test: Antimicrobial activity against Escherichia coli at 50 ug/ml by agar plate diffusion technique; conditions: read-out: IZ; outline: as §1
Metaphire posthuma [12] = test: Anthelmintic activity against Pheretima posthuma assessed as time taken for complete parasite paralysis at 0.5% w/v
Outline: (§4)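 Earthworms (Pheretima posthuma) exposed to test solutions at 0.1, 0.2 and 0.5% w/v; time in minutes to complete paralysis (worms motionless) recorded. Albendazole as standard. Mean of three determinations ± S.D.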

Aspergillus niger [13] = test: Antimicrobial activity against Aspergillus niger at 50 ug/ml by paper disc method; conditions: read-out: IZ; outline: as §3
Pseudomonas aeruginosa [14] = test: Antimicrobial activity against Pseudomonas aeruginosa at 100 ug/ml by agar plate diffusion technique; conditions: read-out: IZ; outline: as §1
Candida albicans [15] = test: Antimicrobial activity against Candida albicans at 25 ug/ml by paper disc method; conditions: read-out: IZ; outline: as §3
Metaphire posthuma [16] = test: Anthelmintic activity against Pheretima posthuma assessed as time taken for parasite death at 0.5% w/v; outline: as §2
[17] = Antioxidant activity assessed as nitric oxide radical scavenging activity after 150 mins
Outline: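 10 mM sodium nitroprusside (4 mL), PBS pH 7.4 (1 mL) and sample or ascorbic acid in DMSO (1 mL, 12.5–100 µg/mL), incubated 150 min at 25 °C. Nitrite detected with sulphanilic acid (5 min) then naphthylethylenediamine (30 min, diffused light). Read at […]. Triplicate. % inhibition = [1 − (Vt/Vc)] × 100. IC50 derived from it.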

Pseudomonas aeruginosa [18] = test: Antimicrobial activity against Pseudomonas aeruginosa at 50 ug/ml by agar plate diffusion technique; conditions: read-out: IZ; outline: as §1
Staphylococcus aureus [19] = test: Antimicrobial activity against Staphylococcus aureus at 25 ug/ml by agar plate diffusion technique; conditions: read-out: IZ; outline: as §1
Candida albicans [20] = test: Antimicrobial activity against Candida albicans at 50 ug/ml by paper disc method; conditions: read-out: IZ; outline: as §3
Escherichia coli [21] = test: Antimicrobial activity against Escherichia coli at 25 ug/ml by agar plate diffusion technique; conditions: read-out: IZ; outline: as §1
Metaphire posthuma [22] = test: Anthelmintic activity against Pheretima posthuma assessed as time taken for complete parasite paralysis at 0.2% w/v; outline: as §4
[23] = Antioxidant activity assessed as inhibition of lipid peroxidation using egg lecithin liposomes incubated for 1 hr
Outline: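 Egg lecithin (3 mg/mL, phosphate buffer pH 7.4) sonicated 10 min to form liposomes. Sample or ascorbic acid (12.5–100 µg/mL) added. Peroxidation induced with FeCl3 and L-ascorbic acid, 1 h at 37 °C. Stopped with HCl/TCA/TBA/BHA, boiled 15 min, centrifuged, supernatant read at 532 nm. Triplicate. % inhibition vs control. IC50 derived.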

Aspergillus niger [24] = test: Antimicrobial activity against Aspergillus niger at 100 ug/ml by paper disc method; conditions: read-out: IZ; outline: as §3
Candida albicans [25] = test: Antimicrobial activity against Candida albicans at 100 ug/ml by paper disc method; conditions: read-out: IZ; outline: as §3
[26] = Antioxidant activity assessed as potassium ferricyanide ion reducing power after 20 mins
Outline: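 Oyaizu method. Samples or ascorbic acid in DMF (12.5–100 µg/mL) mixed with 0.2 M phosphate buffer pH 6.6 and 1% potassium ferricyanide, 20 min at 50 °C. 10% TCA added, centrifuged. Supernatant mixed with water and 0.1% FeCl3, read at 700 nm. % = [(Vt/Vc) − 1] × 100. IC50 derived.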

Pseudomonas aeruginosa [27] = test: Antimicrobial activity against Pseudomonas aeruginosa at 25 ug/ml by agar plate diffusion technique; conditions: read-out: IZ; outline: as §1
Staphylococcus aureus [28] = test: Antimicrobial activity against Staphylococcus aureus at 100 ug/ml by agar plate diffusion technique; conditions: read-out: IZ; outline: as §1
Metaphire posthuma [29] = test: Anthelmintic activity against Pheretima posthuma assessed as time taken for complete parasite paralysis at 0.1% w/v; outline: as §4

## CCOC(=O)c1cnn(-c2nc(-c3ccccc3Cl)c(C#N)c(=O)n2C)c1N
Staphylococcus aureus [1]
  zone of inhibition at 50 µg/mL: 18.3 mm
Bacillus subtilis [2]
  zone of inhibition at 50 µg/mL: 17.2 mm
Metaphire posthuma [3]
  Time: 72.26 min
[4]
  IC50: 98 µg/mL (≈ 246 µM)
Aspergillus niger [5]
  zone of inhibition at 25 µg/mL: 12.2 mm
Escherichia coli [6]
  zone of inhibition at 100 µg/mL: 26.9 mm
Bacillus subtilis [7]
  zone of inhibition at 25 µg/mL: 13.4 mm
Bacillus subtilis [8]
  zone of inhibition at 100 µg/mL: 26.2 mm
[9]
  inhibition: 74.2%
Metaphire posthuma [10]
  Time: 57.5 min
Escherichia coli [11]
  zone of inhibition at 50 µg/mL: 20.5 mm
Metaphire posthuma [12]
  Time: 46.18 min
Aspergillus niger [13]
  zone of inhibition at 50 µg/mL: 15.1 mm
Pseudomonas aeruginosa [14]
  zone of inhibition at 100 µg/mL: 23.9 mm
Candida albicans [15]
  zone of inhibition at 25 µg/mL: 11.5 mm
Metaphire posthuma [16]
  Time: 51.7 min
[17]
  IC50: 93 µg/mL (≈ 233 µM)
Pseudomonas aeruginosa [18]
  zone of inhibition at 50 µg/mL: 16.3 mm
Staphylococcus aureus [19]
  zone of inhibition at 25 µg/mL: 14.6 mm
Candida albicans [20]
  zone of inhibition at 50 µg/mL: 14.9 mm
Escherichia coli [21]
  zone of inhibition at 25 µg/mL: 13.2 mm
Metaphire posthuma [22]
  Time: 42.05 min
[23]
  IC50: 102 µg/mL (≈ 256 µM)
Aspergillus niger [24]
  zone of inhibition at 100 µg/mL: 22.4 mm
Candida albicans [25]
  zone of inhibition at 100 µg/mL: 20.2 mm
[26]
  IC50: 78 µg/mL (≈ 196 µM)
Pseudomonas aeruginosa [27]
  zone of inhibition at 25 µg/mL: 12.2 mm
Staphylococcus aureus [28]
  zone of inhibition at 100 µg/mL: 24.3 mm
Metaphire posthuma [29]
  Time: 58.08 min
